ChEMBL document CHEMBL1125330, “N-substituted pyrazino[2,3-c][1,2,6]thiadiazine 2,2-dioxides. A new class of diuretics” (J Med Chem, 1992)
One block for each molecule: values may come before it.

How the values were obtained:
Conditions in all cases: in vivo
Rattus norvegicus [1] = organism: Rattus norvegicus; experiment: Mean urinary output in rats (Control/Drug treatment; value 23.3/29.9; assay type: ADME, organism-based, Urine
Rattus norvegicus [2] = organism: Rattus norvegicus; experiment: Mean urinary output in rats (Control/Drug treatment value); value 22.8/35.1; assay type: ADME, organism-based, Urine
How it was run: (§1)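 Water-loaded male Sprague-Dawley rats (HC/CFY, 175-200 g), eight per group, deprived of food and water 18 h. Single oral gavage of 20-25 mg/kg (some 10 mg/kg) in 1% CMC/0.1% Tween 80, then distilled water 2.5 mL/100 g bw po. Cumulative urine over 6 h in metabolic cages; mean mL/6 h/kg bw vs vehicle group.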

Rattus norvegicus [3] = organism: Rattus norvegicus; experiment: Mean sodium excretion in rats (Control/Drug treatment value); value 0.41/2.06; assay type: ADME, organism-based
Rattus norvegicus [4] = organism: Rattus norvegicus; experiment: Mean sodium excretion in rats (Control/Drug treatment value); value 0.44/2.68; assay type: ADME, organism-based
Rattus norvegicus [5] = organism: Rattus norvegicus; experiment: Mean urinary output in rats (Control/Drug treatment value); value 26.1/45.7; assay type: ADME, organism-based, Urine; how it was run: as §1
Rattus norvegicus [6] = organism: Rattus norvegicus; experiment: Mean urinary output in rats (Control/Drug treatment value); value 25.4/33.8; assay type: ADME, organism-based, Urine; how it was run: as §1
Rattus norvegicus [7] = organism: Rattus norvegicus; experiment: Mean sodium excretion in rats (Control/Drug treatment value); value 0.48/0.95; assay type: ADME, organism-based

V (Rattus norvegicus [1]): 1.3
Structure (SMILES): CCN1c2nc(C(F)(F)F)c(C(F)(F)F)nc2C(N)=NS1(=O)=O

V (Rattus norvegicus [2]): 1.5 | Na (Rattus norvegicus [3]): 5
Structure (SMILES): CCCN1c2nc(CC)c(C)nc2C(N)=NS1(=O)=O

Na (Rattus norvegicus [4]): 6.1 | V (Rattus norvegicus [5]): 1.8
Structure (SMILES): CCCN1c2nc(C)c(C)nc2C(N)=NS1(=O)=O

V (Rattus norvegicus [6]): 1.3 | Na (Rattus norvegicus [7]): 2
Structure (SMILES): CCc1nc2c(nc1CC)N(CC)S(=O)(=O)N=C2N
